We go through three compounds from ChEMBL document CHEMBL4425103, “Diving into the Water: Inducible Binding Conformations for BRD4, TAF1(2), BRD9, and CECR2 Bromodomains” (J Med Chem, 2016).

SMILES strings stand for the structures.

One assay deals with T1, Peregrin (Homo sapiens, UniProt P55201).
T1 sequence (P55201 whole entry): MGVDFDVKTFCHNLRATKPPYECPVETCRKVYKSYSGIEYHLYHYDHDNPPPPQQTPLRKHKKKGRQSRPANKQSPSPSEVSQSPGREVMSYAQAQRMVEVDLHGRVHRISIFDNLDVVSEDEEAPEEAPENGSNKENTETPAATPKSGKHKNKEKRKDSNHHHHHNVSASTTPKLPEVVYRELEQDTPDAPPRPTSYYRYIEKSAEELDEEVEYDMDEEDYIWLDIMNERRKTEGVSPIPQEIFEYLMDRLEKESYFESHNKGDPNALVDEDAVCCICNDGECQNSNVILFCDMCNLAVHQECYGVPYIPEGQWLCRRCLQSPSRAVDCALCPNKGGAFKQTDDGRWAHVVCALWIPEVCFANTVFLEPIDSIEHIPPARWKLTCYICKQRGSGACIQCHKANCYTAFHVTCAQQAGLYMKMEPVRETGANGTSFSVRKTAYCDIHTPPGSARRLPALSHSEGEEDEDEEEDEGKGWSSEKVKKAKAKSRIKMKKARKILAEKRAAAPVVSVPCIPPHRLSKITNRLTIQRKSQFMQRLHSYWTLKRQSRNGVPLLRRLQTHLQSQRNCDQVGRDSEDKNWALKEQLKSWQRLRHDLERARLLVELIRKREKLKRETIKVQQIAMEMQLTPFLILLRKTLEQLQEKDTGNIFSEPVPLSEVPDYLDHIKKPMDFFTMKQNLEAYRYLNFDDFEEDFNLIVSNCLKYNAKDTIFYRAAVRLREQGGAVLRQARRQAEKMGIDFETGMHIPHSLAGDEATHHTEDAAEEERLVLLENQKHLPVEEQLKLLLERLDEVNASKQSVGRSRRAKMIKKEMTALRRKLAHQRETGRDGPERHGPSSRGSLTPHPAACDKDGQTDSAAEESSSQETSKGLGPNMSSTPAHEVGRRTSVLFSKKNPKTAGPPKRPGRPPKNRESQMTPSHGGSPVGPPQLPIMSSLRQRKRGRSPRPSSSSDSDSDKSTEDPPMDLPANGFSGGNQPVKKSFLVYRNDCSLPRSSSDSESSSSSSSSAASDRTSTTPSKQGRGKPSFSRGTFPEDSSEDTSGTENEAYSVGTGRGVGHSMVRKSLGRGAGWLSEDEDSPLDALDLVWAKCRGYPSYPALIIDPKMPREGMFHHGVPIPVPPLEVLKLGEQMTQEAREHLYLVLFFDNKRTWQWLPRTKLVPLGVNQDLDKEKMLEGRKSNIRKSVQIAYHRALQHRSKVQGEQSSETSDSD
Kind of assay: Displacement of biotinylated JQ1 analog from recombinant His-tagged BRPF1 (unknown origin) incubated for 10 mins by TR-FRET assay. In short, it runs like this:
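Bromodomain, then biotinylated ligand, each added with 10 min incubation. Anti-His europium (0.2 nM) plus streptavidin-APC followed for 40 min. 10-point titrations in duplicate, at least 2 independent runs.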
(In TR-FRET formats the signal depends on donor and acceptor labels being close together.)

The target of assay [1] is T2, Transcription initiation factor TFIID subunit 1 (Homo sapiens, UniProt P21675). Kind of assay: Inhibition of recombinant His-tagged TAF1 isoform-1 (unknown origin) using biotinylated ligand incubated for 10 mins by TR-FRET assay.
The next assay deals with CREB-binding protein (Homo sapiens, UniProt Q92793). Kind of assay: Displacement of biotinylated JQ1 analog from recombinant His-tagged CBP (unknown origin) incubated for 10 mins by TR-FRET assay.
Assay [2] addresses T3, Bromodomain-containing protein 4 (Homo sapiens, UniProt O60885). Kind of assay: Inhibition of recombinant His-tagged BRD4 bromodomain1 (unknown origin) using biotinylated ligand incubated for 10 mins by TR-FRET assay.
For assay [3], the target named is T3, Bromodomain-containing protein 4. Kind of assay: Inhibition of recombinant His-tagged BRD4 bromodomain2 (unknown origin) using biotinylated ligand incubated for 10 mins by TR-FRET assay.
Assay [4] addresses T2, Transcription initiation factor TFIID subunit 1. Kind of assay: Inhibition of recombinant His-tagged TAF1 isoform-2 (unknown origin) using biotinylated ligand incubated for 10 mins by TR-FRET assay.
In assay [5] the target is T4, Bromodomain-containing protein 9 (Homo sapiens, UniProt Q9H8M2).
T4 sequence (Q9H8M2 whole entry): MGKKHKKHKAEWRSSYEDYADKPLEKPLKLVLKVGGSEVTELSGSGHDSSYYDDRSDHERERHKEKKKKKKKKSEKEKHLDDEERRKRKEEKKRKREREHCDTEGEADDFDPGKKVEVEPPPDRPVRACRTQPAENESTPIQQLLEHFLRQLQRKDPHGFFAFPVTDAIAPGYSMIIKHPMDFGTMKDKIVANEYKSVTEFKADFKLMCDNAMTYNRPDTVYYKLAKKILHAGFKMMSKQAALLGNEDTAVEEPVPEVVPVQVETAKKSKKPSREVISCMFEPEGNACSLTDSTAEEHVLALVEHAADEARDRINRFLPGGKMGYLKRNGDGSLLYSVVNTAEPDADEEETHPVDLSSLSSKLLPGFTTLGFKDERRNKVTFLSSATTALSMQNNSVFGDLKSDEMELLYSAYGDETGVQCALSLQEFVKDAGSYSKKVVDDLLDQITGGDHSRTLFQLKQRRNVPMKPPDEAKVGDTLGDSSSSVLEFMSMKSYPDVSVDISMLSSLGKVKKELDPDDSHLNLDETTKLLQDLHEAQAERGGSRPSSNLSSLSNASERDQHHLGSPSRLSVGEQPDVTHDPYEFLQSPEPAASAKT
Nature of the assay: Displacement of biotinylated JQ1 analog from recombinant His-tagged BRD9 (unknown origin) incubated for 10 mins by TR-FRET assay.

In assay [6] the target is Chromatin remodeling regulator CECR2 (Homo sapiens, UniProt Q9BXF3). Nature of the assay: Inhibition of recombinant His-tagged CECR2 (unknown origin) using biotinylated ligand incubated for 10 mins by TR-FRET assay.
Chain of Chromatin remodeling regulator CECR2 (Q9BXF3 whole entry): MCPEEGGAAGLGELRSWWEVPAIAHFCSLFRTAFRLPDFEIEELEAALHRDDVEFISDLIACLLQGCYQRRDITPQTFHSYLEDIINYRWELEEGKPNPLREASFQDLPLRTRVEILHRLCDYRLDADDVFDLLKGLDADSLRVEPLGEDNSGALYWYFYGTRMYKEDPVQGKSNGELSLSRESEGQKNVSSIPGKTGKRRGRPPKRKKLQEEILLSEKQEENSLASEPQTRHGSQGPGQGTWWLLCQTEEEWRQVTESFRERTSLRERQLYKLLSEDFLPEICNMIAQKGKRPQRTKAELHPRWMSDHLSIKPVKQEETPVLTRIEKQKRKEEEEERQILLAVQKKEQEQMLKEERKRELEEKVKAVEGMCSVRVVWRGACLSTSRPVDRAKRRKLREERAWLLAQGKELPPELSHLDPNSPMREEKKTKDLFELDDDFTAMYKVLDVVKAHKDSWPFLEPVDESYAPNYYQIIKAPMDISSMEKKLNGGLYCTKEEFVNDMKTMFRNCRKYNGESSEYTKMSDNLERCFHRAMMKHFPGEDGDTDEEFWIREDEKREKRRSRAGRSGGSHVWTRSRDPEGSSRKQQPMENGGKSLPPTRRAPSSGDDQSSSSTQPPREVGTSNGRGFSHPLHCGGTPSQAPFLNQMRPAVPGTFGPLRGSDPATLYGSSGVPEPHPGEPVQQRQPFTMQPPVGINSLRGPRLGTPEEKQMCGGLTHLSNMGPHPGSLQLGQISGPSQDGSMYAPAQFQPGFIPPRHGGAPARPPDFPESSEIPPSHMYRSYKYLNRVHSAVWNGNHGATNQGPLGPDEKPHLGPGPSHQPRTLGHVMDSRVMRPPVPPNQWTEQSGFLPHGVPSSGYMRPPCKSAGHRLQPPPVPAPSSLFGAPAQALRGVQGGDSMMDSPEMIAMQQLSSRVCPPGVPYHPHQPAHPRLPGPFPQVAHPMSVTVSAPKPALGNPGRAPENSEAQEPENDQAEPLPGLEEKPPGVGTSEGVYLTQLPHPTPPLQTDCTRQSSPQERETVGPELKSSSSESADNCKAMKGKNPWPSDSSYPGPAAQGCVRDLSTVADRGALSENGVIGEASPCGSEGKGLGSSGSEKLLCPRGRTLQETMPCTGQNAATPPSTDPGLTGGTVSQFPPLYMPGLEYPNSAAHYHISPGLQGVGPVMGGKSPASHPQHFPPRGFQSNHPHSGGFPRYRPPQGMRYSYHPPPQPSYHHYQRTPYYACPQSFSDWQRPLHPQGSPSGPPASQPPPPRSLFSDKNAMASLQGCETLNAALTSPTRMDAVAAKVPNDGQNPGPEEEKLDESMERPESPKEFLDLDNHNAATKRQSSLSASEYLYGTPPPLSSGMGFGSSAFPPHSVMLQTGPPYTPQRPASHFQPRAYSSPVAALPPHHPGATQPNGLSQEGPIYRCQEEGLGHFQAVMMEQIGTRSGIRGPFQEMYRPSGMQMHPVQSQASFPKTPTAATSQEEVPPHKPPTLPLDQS

T2 sequence (P21675 whole entry, canonical isoform): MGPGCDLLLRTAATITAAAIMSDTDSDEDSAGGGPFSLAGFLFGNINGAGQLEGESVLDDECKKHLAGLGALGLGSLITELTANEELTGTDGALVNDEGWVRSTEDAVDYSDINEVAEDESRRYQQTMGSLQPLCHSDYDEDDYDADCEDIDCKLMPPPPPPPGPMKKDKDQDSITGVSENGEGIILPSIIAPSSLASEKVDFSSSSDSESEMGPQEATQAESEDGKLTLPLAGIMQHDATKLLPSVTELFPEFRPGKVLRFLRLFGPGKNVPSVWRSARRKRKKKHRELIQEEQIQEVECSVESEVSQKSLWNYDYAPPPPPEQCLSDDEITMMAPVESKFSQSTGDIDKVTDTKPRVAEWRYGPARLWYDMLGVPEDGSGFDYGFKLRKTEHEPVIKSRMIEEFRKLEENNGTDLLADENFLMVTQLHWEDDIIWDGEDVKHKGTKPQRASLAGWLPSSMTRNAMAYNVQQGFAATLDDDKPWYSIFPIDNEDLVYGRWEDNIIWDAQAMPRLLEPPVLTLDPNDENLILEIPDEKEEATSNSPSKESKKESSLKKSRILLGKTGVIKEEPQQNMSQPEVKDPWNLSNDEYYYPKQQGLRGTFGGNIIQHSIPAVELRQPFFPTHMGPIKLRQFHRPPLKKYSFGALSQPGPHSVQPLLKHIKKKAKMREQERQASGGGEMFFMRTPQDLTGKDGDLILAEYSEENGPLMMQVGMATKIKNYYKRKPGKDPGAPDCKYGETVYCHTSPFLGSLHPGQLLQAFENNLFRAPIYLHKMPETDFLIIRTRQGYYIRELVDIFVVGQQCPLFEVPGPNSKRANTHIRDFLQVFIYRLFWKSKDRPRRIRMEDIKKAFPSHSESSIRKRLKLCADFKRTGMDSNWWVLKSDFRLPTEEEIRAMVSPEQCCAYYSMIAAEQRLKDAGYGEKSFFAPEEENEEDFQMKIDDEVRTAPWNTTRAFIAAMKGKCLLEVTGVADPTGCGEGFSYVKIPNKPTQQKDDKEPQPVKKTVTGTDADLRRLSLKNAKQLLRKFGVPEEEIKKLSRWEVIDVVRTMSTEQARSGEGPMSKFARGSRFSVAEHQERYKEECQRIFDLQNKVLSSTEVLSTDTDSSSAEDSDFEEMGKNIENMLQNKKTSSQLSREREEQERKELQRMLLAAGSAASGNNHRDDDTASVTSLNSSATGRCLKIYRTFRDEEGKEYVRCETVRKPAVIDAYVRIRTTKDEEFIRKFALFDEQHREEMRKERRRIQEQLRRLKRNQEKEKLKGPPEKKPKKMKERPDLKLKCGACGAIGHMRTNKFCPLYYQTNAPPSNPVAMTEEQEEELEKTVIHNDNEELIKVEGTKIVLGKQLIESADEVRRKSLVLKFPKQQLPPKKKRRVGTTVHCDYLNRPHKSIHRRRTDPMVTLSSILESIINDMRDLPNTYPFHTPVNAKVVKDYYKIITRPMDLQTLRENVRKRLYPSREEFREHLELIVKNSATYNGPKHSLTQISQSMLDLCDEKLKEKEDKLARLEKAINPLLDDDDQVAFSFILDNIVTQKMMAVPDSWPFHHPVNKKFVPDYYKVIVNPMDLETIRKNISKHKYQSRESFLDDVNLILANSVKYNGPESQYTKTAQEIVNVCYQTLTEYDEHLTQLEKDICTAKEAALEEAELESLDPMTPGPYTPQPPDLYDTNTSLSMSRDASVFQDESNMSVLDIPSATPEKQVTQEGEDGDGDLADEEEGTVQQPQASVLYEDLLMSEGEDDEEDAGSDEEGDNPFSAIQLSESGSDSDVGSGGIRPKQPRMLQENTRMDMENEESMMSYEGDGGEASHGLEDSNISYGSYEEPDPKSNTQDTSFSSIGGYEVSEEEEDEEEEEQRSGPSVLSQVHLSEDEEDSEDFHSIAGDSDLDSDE

Turning to `C=CCCn1cc(-c2cccc(C(=O)N(C)C)c2)c2cc[nH]c2c1=O`, the IC50 on Peregrin was greater than 20 µM.
On the same count and under the same terms, under `C/C=C/Cn1cc(-c2cccc(C(=O)N(C)C)c2)c2cc[nH]c2c1=O` stands greater than 20 µM.
Consider `Cn1ccc2cc[nH]c2c1=O`, for which the IC50 was 38.9 µM in assay [1]; 11.8 µM at CREB-binding protein; 18.4 µM in assay [2]; 7.5 µM in assay [3]; 23.7 µM in assay [4]; 53.8 µM at Peregrin. Further, the IC50 turned out to be 13.7 µM in assay [5] and 42.8 µM in assay [6].

For orientation: IC50 means the midpoint of a concentration-inhibition curve.
